Reference: PMC2714051 (European journal of medicinal chemistry, 2008)
Converted amounts (≈) assume the structure as drawn.

Experiments:
HCT-8 (colon) = test: MTT cytotoxicity assay, HCT-8; type: cell-based; details: Homo sapiens, HCT-8, 72 h, read-out: Cytotoxic activity IC50
Summary of the method: (§1)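 Test compounds at 0.0009–5 µg/mL were incubated with the human tumour cells for 72 h. Growth was read by the cells' reduction of yellow MTT to blue formazan.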

HL-60 (leukemia) = test: MTT cytotoxicity assay, HL-60; type: cell-based; details: Homo sapiens, HL-60, 72 h, read-out: Cytotoxic activity IC50
Summary of the method: as §1

MDA/MB-435 (breast) = test: MTT cytotoxicity assay, MDA/MB-435; type: cell-based; details: Homo sapiens, MDA-MB-435, 72 h, read-out: Cytotoxic activity IC50
Summary of the method: as §1

SF-295 (glyoblastoma) = test: MTT cytotoxicity assay, SF-295; type: cell-based; details: Homo sapiens, SF-295, 72 h, read-out: Cytotoxic activity IC50
Summary of the method: as §1

[1] = test system: MCF-7 human breast cancer cells; test: MCF-7 cell growth, sulforhodamine B; type: cell-based
bovine brain tubulin = test: [3H]colchicine binding to tubulin; details: 1 μM drug; 1.0 μM tubulin, 5.0 μM [3H]colchicine, 10 min 37 °C

Row | Structure (SMILES) | IC50 (HCT-8 (colon)) [µg/mL] | IC50 (HL-60 (leukemia)) [µg/mL] | IC50 (MDA/MB-435 (breast)) [µg/mL] | IC50 (SF-295 (glyoblastoma)) [µg/mL] | Fold less active than CA4 as an inhibitor of MCF-7 cell growth ([1]; in comparison with CA4) | IC50 ([1]; Homo sapiens, MCF7, 48 h, read-out: MCF-7 cell growth IC50 ± SD) [nM] | Colchicine binding % inhibition ± SD (bovine brain tubulin) [%]
1 | COc1ccc(S(=O)(=O)c2cc(OC)c(OC)c(OC)c2)cc1 [compound 3, 1,2,3-trimethoxy-5[(4-methoxyphenyl)sulfonyl]benzene] | 3.95 (≈ 11.7 µM) | 1.53 (≈ 4.52 µM) | 0.75 (≈ 2.22 µM) | 2.61 (≈ 7.71 µM) |  |  | 
2 | COc1ccc(Sc2cc(OC)c(OC)c(OC)c2)cc1 [compound 1, 1,2,3-trimethoxy-5-[(4-methoxyphenyl)thio]benzene] | 0.01 (≈ 0.0326 µM) | 0.001 (≈ 0.00326 µM) | 0.001 (≈ 0.00326 µM) | 0.01 (≈ 0.0326 µM) | about 10 fold |  | 
3 | COc1ccc([S+]([O-])c2cc(OC)c(OC)c(OC)c2)cc1 (stereo not drawn) [compound 2, 1,2,3-trimethoxy-5[(4-methoxyphenyl)sulfinyl]benzene] | 0.15 (≈ 0.465 µM) | 0.11 (≈ 0.341 µM) | 0.09 (≈ 0.279 µM) | 0.47 (≈ 1.46 µM) |  |  | 
4 | COc1ccc(/C=C\c2cc(OC)c(OC)c(OC)c2)cc1O [CA4, combretastatin A-4, reference compound] |  |  |  |  |  | 1.4 ± 0.1 | 85 ± 5
